Experimental data pooled from the literature.
Protocols differ between the studies behind these lines.
Target: Serine/threonine-protein kinase PLK1 (PLK1, Homo sapiens, UniProt P53350)

SMILES	effect on	method	tested at	remaining binding [%]
C[C@@H](c1cccc(C#N)c1)n1cc(Cl)cc(C(N)=O)c1=N	cell-free assay	competition with immobilised ligand	1 µM	98
COc1ncc2cc3ccccc3nc2c1C#N	cell-free assay	competition with immobilised ligand	5 µM	73
c1cnn2ncc(-c3ccnc(N4CCC45COC5)n3)c2c1	binding		1 µM	72
CO[C@@H](C)c1c(Nc2ccc([C@@H](N(C)C(=O)C3CCS(=O)(=O)CC3)C(F)(F)F)cc2)cnc2cc(Cl)nn12	cell-free assay	competition with immobilised ligand	1 µM	87
CC(C)(C)c1ccc(-c2nc(CBr)nn2-c2cccc(O)c2)cc1	cell-free assay	competition with immobilised ligand	10 µM	84
O=C(N[C@H]1CCCCC/C=C\C2C[C@@]2(C(=O)O)NC(=O)[C@@H]2C[C@@H](Oc3ccncc3)CN2C1=O)OC1CCCC1 (some centres unmarked)	binding	competition with immobilised ligand	1 µM	71
COc1ccnn2ncc(-c3ccnc(N(C)C)n3)c12	binding		1 µM	94
c1ccc(N2CCN(Cc3nc4ccccc4[nH]3)CC2)nc1	binding	competition with immobilised ligand	1 µM	100
O=C(Nc1c[nH]nc1C(=O)NC1CCNCC1)c1cc(F)cc(F)c1	binding	competition with immobilised ligand	1 µM	100
NS(=O)(=O)c1cc(NC(=O)Cc2ccccc2)ccc1Oc1cccc(Cl)c1	cell-free assay	competition with immobilised ligand	1 µM	73
C[C@@H]1CN(c2ccc3ncc(-c4ccc5[nH]nc(C6CC6)c5c4)n3n2)C[C@H](C)O1	binding	competition with immobilised ligand	0.5 µM	96
O=C(NCCCN1CCOCC1)c1ccc(Nc2nccc(-c3cc4ccccc4s3)n2)cc1	binding	competition with immobilised ligand	1 µM	77
CN(C)c1nccc(-c2cnn3ncccc23)n1	binding		1 µM	56
C[C@@H](c1ccc(-n2cnc3c(N)ncnc32)cc1)N1CCc2nn(C)c(Cc3ccccc3)c2C1=O	binding	competition with immobilised ligand	0.1 µM	86
N#Cc1ccc(Nc2ccc3[nH]c(=O)[nH]c3c2)c(Cl)c1	cell-free assay	competition with immobilised ligand	1 µM	100
Nc1ncc2c(n1)-c1c([nH]c3ccc(C#CC4CC4)cc13)CCCC2	binding	competition with immobilised ligand	1 µM	68
COc1cnc(Nc2cccc(S(N)(=O)=O)c2)nc1N1CCN(c2ccccc2)CC1	binding	competition with immobilised ligand	1 µM	79
O=C(NCCCN1CCOCC1)c1ccc(Nc2ncc(Cl)c(-c3ccc(Cl)s3)n2)cc1	binding	competition with immobilised ligand	1 µM	22
CC1CCCN1c1nccc(-c2cnn3ncccc23)n1 (centres unmarked)	binding		1 µM	100
Nc1cnc(N2CCc3cc(S(=O)(=O)Nc4c(F)cc(Cl)cc4F)cc(N4CCCC4=O)c32)nc1	cell-free assay	competition with immobilised ligand	1 µM	100
C[C@@H]1CCN(c2nccc(-c3cnn4ncccc34)n2)C1	binding		1 µM	76
O=C(c1ccc(Nc2nccc(-c3cc4ccccc4s3)n2)cc1)N1CCC(N2CCCC2)CC1	binding	competition with immobilised ligand	1 µM	89
CCN1CCN(Cc2ccc(C(=O)Nc3ccc(C)c(Oc4ccc5c(c4)CC(=O)N5)c3)cc2C(F)(F)F)CC1	binding	competition with immobilised ligand	1 µM	100
c1cncc(-c2cccc(Nc3nccc(NC4CCCCC4)n3)c2)c1	binding	competition with immobilised ligand	10 µM	78
CNC(=O)c1ccccc1Nc1cc(Nc2ccc(N3CCOCC3)cc2OC)ncc1C(F)(F)F	binding	competition with immobilised ligand	1 µM	< 10
CN(CCCC(F)(F)F)c1nccc(-c2cnn3ncccc23)n1	binding		1 µM	84
